# According to ChEMBL document CHEMBL5321283, “Structure-Activity Relationships of the Antimicrobial Peptide Natural Product Apidaecin” (J Med Chem, 2023):
# Active and inactive are the calls of the source. The calls are words filed in the database; no cut-off is given here. *1 amine or outer side, *2 acyl side, *3 side chain or, on linkers, in order; H or OH if unused. Where a SMILES comes first, the peptide text is derived from it. [ ]: non-standard residue; d: D form. The star is where a group is joined. Orn(α-tetramethylguanidino) = CN(C)C(=N[C@@H](CCCN)C(=O)*)N(C)C; X1 = N=C(N)NCCC[C@H](NC(=S)[C@@H]1CCCN1[*:1])C(=O)[*:2]; Phe(4-F) = N[C@@H](Cc1ccc(F)cc1)C(=O)O; Arg(Me) = CNC(=N)NCCC[C@H](N)C(=O)O; Hyp = O=C(O)[C@@H]1C[C@@H](O)CN1; Cha = N[C@@H](CC1CCCCC1)C(=O)O; Cit = NC(=O)NCCC[C@H](N)C(=O)O; NMeL = CN[C@@H](CC(C)C)C(=O)O; NHIsopentyl = CC(C)CCN*
# Legend:
# Escherichia coli [1] = experiment: Antibacterial activity against Escherichia coli BL21 harboring sbmA mutant assessed as bacterial growth inhibition by broth microdilution assay; type: functional
# Escherichia coli [2] = experiment: Potency index, ratio of Api-137 MIC to test compound MIC for antibacterial activity against Escherichia coli BL21 assessed as bacterial growth inhibition by broth microdilution assay; type: functional
# Escherichia coli [3] = experiment: Antibacterial activity against Escherichia coli BL21 harboring RF2 (Q280L) mutant assessed as bacterial growth inhibition by broth microdilution assay; type: functional
# Escherichia coli [4] = experiment: Antibacterial activity against Escherichia coli BL21 assessed as bacterial growth inhibition by broth microdilution assay; type: functional
# Escherichia coli [5] = experiment: Antibacterial activity against Escherichia coli BL21 harboring RF2 (R262C) mutant assessed as bacterial growth inhibition by broth microdilution assay; type: functional
# [6] = Stability in human plasma assessed as parent compound remaining measured after 2 hrs; type: ADME, cell-free; details: read-out: Stability
# Escherichia coli [7] = experiment: Induction of stop-codon readthrough in Escherichia coli BL21 carrying pRXG (UGA) reporter incubated for 18 hrs by imaging analysis; type: functional
# Method in brief: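 Lawn spread on M9 agar with 0.2 mM IPTG and kanamycin, then dried. 2 μL drops of 0.2 mM peptide applied; 1 μL chloramphenicol (1 mg/mL) as negative control. ~18 h, 37 °C; RFP (Cy3) and GFP (Cy2) imaged.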
Compound,MIC (Escherichia coli [1]) [µM],Ratio (Escherichia coli [2]),MIC (Escherichia coli [3]) [µM],MIC (Escherichia coli [4]) [µM],MIC (Escherichia coli [5]) [µM],remaining at 2 h [6] [%],Activity (Escherichia coli [7])
CC[C@H](C)[C@H](NC(=O)[C@H](Cc1ccc(O)cc1)NC(=O)[C@@H](NC(=O)[C@@H]1CCCN1C(=O)[C@H](CCCNC(=N)N)NC(=O)[C@H](CC(N)=O)NC(=O)[C@H](CC(N)=O)NC(=O)[C@H](CCCN)N=C(N(C)C)N(C)C)C(C)C)C(=O)N1CCC[C@H]1C(=O)N[C@@H](CCCNC(=N)N)C(=O)N1CCC[C@H]1C(=O)N[C@@H](CCCNC(=N)N)C(=O)N1CCC[C@H]1C(=O)N1CCC[C@H]1C(=O)N[C@@H](Cc1c[nH]cn1)C(=O)N1CCC[C@H]1C(=O)N[C@@H](CCCNC(=N)N)C(=O)N[C@@H](CC(C)C)C(=O)O ({Orn(α-tetramethylguanidino)}-NNRPVYIPRPRPPHPRL-OH),> 25,1,> 25,0.16,> 25,~80,
CC[C@H](C)[C@H](NC(=O)[C@H](Cc1ccc(O)cc1)NC(=O)[C@@H](NC(=O)[C@@H]1CCCN1C(=O)[C@H](CCCNC(=N)N)NC(=O)[C@H](CC(N)=O)NC(=O)[C@H](CC(N)=O)NC(=O)[C@H](CCCN)N=C(N(C)C)N(C)C)C(C)C)C(=O)N1CCC[C@H]1C(=O)N[C@@H](CCCNC(=N)N)C(=O)N1CCC[C@H]1C(=O)N[C@@H](CCCNC(=N)N)C(=O)N1CCC[C@H]1C(=O)N1CCC[C@H]1C(=O)N[C@@H](Cc1c[nH]cn1)C(=O)N1CCC[C@H]1C(=O)N[C@@H](CCCNC(=N)NC)C(=O)N[C@@H](CC(C)C)C(=O)O ({Orn(α-tetramethylguanidino)}-NNRPVYIPRPRPPHP[Arg(Me)]L-OH),> 25,1,25,0.3,> 25,,Active
CC[C@H](C)[C@H](NC(=O)[C@H](Cc1ccc(O)cc1)NC(=O)[C@@H](NC(=O)[C@@H]1CCCN1C(=O)[C@H](CCCNC(=N)N)NC(=O)[C@H](CC(N)=O)NC(=O)[C@H](CC(N)=O)NC(=O)[C@H](CCCN)N=C(N(C)C)N(C)C)C(C)C)C(=O)N1CCC[C@H]1C(=O)N[C@@H](CCCNC(=N)N)C(=O)N1CCC[C@H]1C(=O)N[C@@H](CCCNC(=N)N)C(=O)N1CCC[C@H]1C(=O)N1CCC[C@H]1C(=O)N[C@@H](Cc1c[nH]cn1)C(=O)N1CCC[C@H]1C(=O)N[C@@H](CCCNC(=N)N)C(=O)N(C)[C@@H](CC(C)C)C(=O)O ({Orn(α-tetramethylguanidino)}-NNRPVYIPRPRPPHPR[NMeL]-OH),> 25,,,,> 25,~80,Active
CC[C@H](C)[C@H](NC(=O)[C@H](Cc1ccc(O)cc1)NC(=O)[C@@H](NC(=O)[C@@H]1CCCN1C(=O)[C@H](CCCNC(=N)N)NC(=O)[C@H](CC(N)=O)NC(=O)[C@H](CC(N)=O)NC(=O)[C@H](CCCN)N=C(N(C)C)N(C)C)C(C)C)C(=O)N1CCC[C@H]1C(=O)N[C@@H](CCCNC(=N)N)C(=O)N1CCC[C@H]1C(=O)N[C@@H](CCCNC(=N)N)C(=O)N1CCC[C@H]1C(=O)N1CCC[C@H]1C(=O)N[C@@H](Cc1c[nH]cn1)C(=O)N1CCC[C@H]1C(=O)N[C@@H](CCCNC(N)=O)C(=O)N[C@@H](CC(C)C)C(=O)O ({Orn(α-tetramethylguanidino)}-NNRPVYIPRPRPPHP[Cit]L-OH),,128,,20,,,
CC[C@H](C)[C@H](NC(=O)[C@H](Cc1ccc(O)cc1)NC(=O)[C@@H](NC(=O)[C@@H]1CCCN1C(=O)[C@H](CCCNC(=N)N)NC(=O)[C@H](CC(N)=O)NC(=O)[C@H](CC(N)=O)NC(=O)[C@H](CCCN)N=C(N(C)C)N(C)C)C(C)C)C(=O)N1CCC[C@H]1C(=O)N[C@@H](CCCNC(=N)N)C(=O)N1CCC[C@H]1C(=S)N[C@@H](CCCNC(=N)N)C(=O)N1CCC[C@H]1C(=O)N1CCC[C@H]1C(=O)N[C@@H](Cc1c[nH]cn1)C(=O)N1CCC[C@H]1C(=O)N[C@@H](CCCNC(=N)N)C(=O)N[C@@H](CC(C)C)C(=O)O ({Orn(α-tetramethylguanidino)}-NNRPVYIPR[X1]PPHPRL-OH),,4,,0.62,,,
CC[C@H](C)[C@H](NC(=O)[C@H](CC1CCCCC1)NC(=O)[C@@H](NC(=O)[C@@H]1CCCN1C(=O)[C@H](CCCNC(=N)N)NC(=O)[C@H](CC(N)=O)NC(=O)[C@H](CC(N)=O)NC(=O)[C@H](CCCN)N=C(N(C)C)N(C)C)C(C)C)C(=O)N1CCC[C@H]1C(=O)N[C@@H](CCCNC(=N)N)C(=O)N1CCC[C@H]1C(=O)N[C@@H](CCCNC(=N)N)C(=O)N1CCC[C@H]1C(=O)N1CCC[C@H]1C(=O)N[C@@H](Cc1c[nH]cn1)C(=O)N1CCC[C@H]1C(=O)N[C@@H](CCCNC(=N)N)C(=O)N[C@@H](CC(C)C)C(=O)O ({Orn(α-tetramethylguanidino)}-NNRPV[Cha]IPRPRPPHPRL-OH),,2,,0.75,,,
CC[C@H](C)[C@H](NC(=O)[C@H](Cc1ccc(F)cc1)NC(=O)[C@@H](NC(=O)[C@@H]1C[C@@H](O)CN1C(=O)[C@H](CCCNC(=N)N)NC(=O)[C@H](CC(N)=O)NC(=O)[C@H](CC(N)=O)NC(=O)[C@H](CCCN)N=C(N(C)C)N(C)C)C(C)C)C(=O)N1CCC[C@H]1C(=O)N[C@@H](CCCNC(=N)N)C(=O)N1CCC[C@H]1C(=O)N[C@@H](CCCNC(=N)N)C(=O)N1CCC[C@H]1C(=O)N1CCC[C@H]1C(=O)N[C@@H](Cc1c[nH]cn1)C(=O)N1CCC[C@H]1C(=O)N[C@@H](CCCNC(=N)NC)C(=O)N(C)[C@@H](CC(C)C)C(=O)O ({Orn(α-tetramethylguanidino)}-NNR[Hyp]V[Phe(4-F)]IPRPRPPHP[Arg(Me)][NMeL]-OH),> 25,,,,6.2,~80,Active
CC[C@H](C)[C@H](NC(=O)[C@H](Cc1ccc(O)cc1)NC(=O)[C@@H](NC(=O)[C@@H]1CCCN1C(=O)[C@H](CCCNC(=N)N)NC(=O)[C@H](CC(N)=O)NC(=O)[C@H](CC(N)=O)NC(=O)[C@H](CCCN)N=C(N(C)C)N(C)C)C(C)C)C(=O)N1CCC[C@H]1C(=O)N[C@@H](CCCNC(=N)N)C(=O)N1CCC[C@H]1C(=O)N[C@@H](CCCNC(=N)N)C(=O)N1CCC[C@H]1C(=O)N1CCC[C@H]1C(=O)N[C@@H](Cc1c[nH]cn1)C(=O)N1CCC[C@H]1C(=O)N[C@@H](CCCNC(=N)N)C(=O)NCCC(C)C ({Orn(α-tetramethylguanidino)}-NNRPVYIPRPRPPHPR-NHIsopentyl),,>800,,> 40,,,
CC[C@H](C)[C@H](NC(=O)[C@H](Cc1ccc(O)cc1)NC(=O)[C@@H](NC(=O)[C@@H]1CCCN1C(=O)[C@H](CCCNC(=N)N)NC(=O)[C@H](CC(N)=O)NC(=O)[C@H](CC(N)=O)NC(=O)[C@H](CCCN)N=C(N(C)C)N(C)C)C(C)C)C(=O)N1CCC[C@H]1C(=O)N[C@@H](CCCNC(=N)N)C(=O)N1C[C@H](O)C[C@H]1C(=O)N[C@@H](CCCNC(=N)N)C(=O)N1CCC[C@H]1C(=O)N1CCC[C@H]1C(=O)N[C@@H](Cc1c[nH]cn1)C(=O)N1CCC[C@H]1C(=O)N[C@@H](CCCNC(=N)N)C(=O)N[C@@H](CC(C)C)C(=O)O ({Orn(α-tetramethylguanidino)}-NNRPVYIPR[Hyp]RPPHPRL-OH),,4,,1.2,,,
CC[C@H](C)[C@H](NC(=O)[C@H](Cc1ccc(F)cc1)NC(=O)[C@@H](NC(=O)[C@@H]1CCCN1C(=O)[C@H](CCCNC(=N)N)NC(=O)[C@H](CC(N)=O)NC(=O)[C@H](CC(N)=O)NC(=O)[C@H](CCCN)N=C(N(C)C)N(C)C)C(C)C)C(=O)N1CCC[C@H]1C(=O)N[C@@H](CCCNC(=N)N)C(=O)N1CCC[C@H]1C(=O)N[C@@H](CCCNC(=N)N)C(=O)N1CCC[C@H]1C(=O)N1CCC[C@H]1C(=O)N[C@@H](Cc1c[nH]cn1)C(=O)N1CCC[C@H]1C(=O)N[C@@H](CCCNC(=N)N)C(=O)N[C@@H](CC(C)C)C(=O)O ({Orn(α-tetramethylguanidino)}-NNRPV[Phe(4-F)]IPRPRPPHPRL-OH),,1,,0.35,,,
CC[C@H](C)[C@H](NC(=O)[C@H](Cc1ccc(O)cc1)NC(=O)[C@@H](NC(=O)[C@@H]1CCCN1C(=O)[C@H](CCCNC(=N)N)NC(=O)[C@H](CC(N)=O)NC(=O)[C@H](CC(N)=O)NC(=O)[C@H](CCCN)N=C(N(C)C)N(C)C)C(C)C)C(=O)N1CCC[C@H]1C(=O)N[C@@H](CCCNC(=N)N)C(=O)N1CCC[C@H]1C(=O)N[C@@H](CCCNC(=N)N)C(=O)N1CCC[C@H]1C(=O)N1CCC[C@H]1C(=O)N[C@@H](Cc1c[nH]cn1)C(=O)N1CCC[C@H]1C(=O)N[C@@H](CCCNC(=N)N)C(=O)N[C@H](CO)Cc1ccccc1,,32,,5,,,
CC[C@H](C)[C@H](NC(=O)[C@H](Cc1ccc(O)cc1)NC(=O)[C@@H](NC(=O)[C@@H]1CCCN1C(=O)[C@H](CCCNC(=N)N)NC(=O)[C@H](CC(N)=O)NC(=O)[C@H](CC(N)=O)NC(=O)[C@H](CCCN)N=C(N(C)C)N(C)C)C(C)C)C(=O)N1CCC[C@H]1C(=O)N[C@@H](CCCNC(=N)N)C(=O)N1CCC[C@H]1C(=O)N[C@@H](CCCNC(=N)N)C(=O)N1C[C@H](O)C[C@H]1C(=O)N1CCC[C@H]1C(=O)N[C@@H](Cc1c[nH]cn1)C(=O)N1CCC[C@H]1C(=O)N[C@@H](CCCNC(=N)N)C(=O)N[C@@H](CC(C)C)C(=O)O ({Orn(α-tetramethylguanidino)}-NNRPVYIPRPR[Hyp]PHPRL-OH),,2,,0.16,,,
